Measurements published in ChEMBL document CHEMBL1759954, “Synthesis of some novel 3-(1-(1-substitutedpiperidin-4-yl)-1H-1,2,3-triazol-4-yl)-5-substituted phenyl-1,2,4-oxadiazoles as antifungal agents” (2011).
Converted amounts (≈) assume the structure as drawn. The source made the active and inactive calls. No cut-off for these calls is given here.

Experiments:
[1] = tested on: Aspergillus niger; experiment: Antifungal activity against Aspergillus niger; type: functional
Procedure, shortened: (§1)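 In vitro MIC determination by standard agar method, cited from earlier work; fungal strains tested were Candida albicans, Fusarium oxysporum, Aspergillus flavus, Aspergillus niger and Cryptococcus neoformans, with miconazole and fluconazole run as reference standards.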

[2] = tested on: Candida albicans; experiment: Antifungal activity against Candida albicans; type: functional; procedure, shortened: as §1
[3] = tested on: Cryptococcus neoformans; experiment: Antifungal activity against Cryptococcus neoformans; type: functional; procedure, shortened: as §1
[4] = tested on: Fusarium oxysporum; experiment: Antifungal activity against Fusarium oxysporum; type: functional; procedure, shortened: as §1
[5] = tested on: Aspergillus flavus; experiment: Antifungal activity against Aspergillus flavus; type: functional; procedure, shortened: as §1
[6] = tested on: Fusarium oxysporum; experiment: Antifungal activity against Fusarium oxysporum up to 200 ug/ml; type: functional, organism-based; procedure, shortened: as §1
[7] = tested on: Aspergillus niger; experiment: Antifungal activity against Aspergillus niger up to 200 ug/ml; type: functional, organism-based; procedure, shortened: as §1
[8] = tested on: Cryptococcus neoformans; experiment: Antifungal activity against Cryptococcus neoformans up to 200 ug/ml; type: functional, organism-based; procedure, shortened: as §1
[9] = tested on: Aspergillus flavus; experiment: Antifungal activity against Aspergillus flavus up to 200 ug/ml; type: functional, organism-based; procedure, shortened: as §1

| Structure (SMILES) | MIC [1] [µg/mL] | MIC [2] [µg/mL] | MIC [3] [µg/mL] | MIC [4] [µg/mL] | MIC [5] [µg/mL] | Activity [6] | Activity [7] | Activity [8] | Activity [9] |
| --- | --- | --- | --- | --- | --- | --- | --- | --- | --- |
| CCCC(=O)N1CCC(n2cc(-c3noc(-c4ccccc4)n3)nn2)CC1 | 47.5 (≈ 130 µM) | 90 (≈ 246 µM) | 150 (≈ 409 µM) | 100 (≈ 273 µM) | 35 (≈ 95.5 µM) | – | – | – | – |
| Clc1ccc(COC(Cn2ccnc2)c2ccc(Cl)cc2Cl)c(Cl)c1 (stereo not given) [MICONAZOLE] | 12.5 (≈ 30 µM) | 25 (≈ 60.1 µM) | 25 (≈ 60.1 µM) | 25 (≈ 60.1 µM) | 12.5 (≈ 30 µM) | – | – | – | – |
| O=C(c1ccccc1)N1CCC(n2cc(-c3noc(-c4ccccc4)n3)nn2)CC1 | – | 90 (≈ 225 µM) | 100 (≈ 250 µM) | – | 65 (≈ 162 µM) | inactive | inactive | – | – |
| c1ccc(CN2CCC(n3cc(-c4noc(-c5ccccc5)n4)nn3)CC2)cc1 | 150 (≈ 388 µM) | 50 (≈ 129 µM) | 70 (≈ 181 µM) | 65 (≈ 168 µM) | 50 (≈ 129 µM) | – | – | – | – |
| O=C(c1ccccc1)N1CCC(n2cc(-c3noc(-c4ccc(Cl)cc4)n3)nn2)CC1 | – | 75 (≈ 172 µM) | 100 (≈ 230 µM) | 85 (≈ 195 µM) | 65 (≈ 149 µM) | – | inactive | – | – |
| CCC(=O)N1CCC(n2cc(-c3noc(-c4ccccc4)n3)nn2)CC1 | – | 50 (≈ 142 µM) | – | 60 (≈ 170 µM) | 30 (≈ 85.1 µM) | – | inactive | inactive | – |
| CN1CCC(n2cc(-c3noc(-c4ccc(Cl)cc4)n3)nn2)CC1 | 15 (≈ 43.5 µM) | 35 (≈ 102 µM) | – | 50 (≈ 145 µM) | 15 (≈ 43.5 µM) | – | – | inactive | – |
| CCN1CCC(n2cc(-c3noc(-c4ccccc4)n3)nn2)CC1 | 47.5 (≈ 146 µM) | 90 (≈ 277 µM) | 150 (≈ 462 µM) | 100 (≈ 308 µM) | 35 (≈ 108 µM) | – | – | – | – |
| O=C(c1ccc(Cl)cc1)N1CCC(n2cc(-c3noc(-c4ccccc4)n3)nn2)CC1 | 42.5 (≈ 97.7 µM) | 45 (≈ 103 µM) | 45 (≈ 103 µM) | 40 (≈ 92 µM) | 40 (≈ 92 µM) | – | – | – | – |
| CS(=O)(=O)N1CCC(n2cc(-c3noc(-c4ccccc4)n3)nn2)CC1 | 40 (≈ 107 µM) | 50 (≈ 134 µM) | 25 (≈ 66.8 µM) | 30 (≈ 80.1 µM) | 40 (≈ 107 µM) | – | – | – | – |
| CS(=O)(=O)N1CCC(n2cc(-c3noc(-c4ccc(Cl)cc4)n3)nn2)CC1 | 15 (≈ 36.7 µM) | 30 (≈ 73.4 µM) | 40 (≈ 97.8 µM) | 35 (≈ 85.6 µM) | 15 (≈ 36.7 µM) | – | – | – | – |
| CN1CCC(n2cc(-c3noc(-c4ccccc4)n3)nn2)CC1 | – | 50 (≈ 161 µM) | – | 60 (≈ 193 µM) | 30 (≈ 96.7 µM) | – | inactive | inactive | – |
| c1ccc(-c2nc(-c3cn(C4CCNCC4)nn3)no2)cc1 | 100 (≈ 337 µM) | 60 (≈ 202 µM) | 90 (≈ 304 µM) | 100 (≈ 337 µM) | 50 (≈ 169 µM) | – | – | – | – |
| CC(=O)N1CCC(n2cc(-c3noc(-c4ccc(Cl)cc4)n3)nn2)CC1 | 70 (≈ 188 µM) | 40 (≈ 107 µM) | – | 30 (≈ 80.5 µM) | 150 (≈ 402 µM) | – | – | inactive | – |
| CC(C)(C)OC(=O)N1CCC(n2cc(-c3noc(-c4ccccc4)n3)nn2)CC1 | 100 (≈ 252 µM) | 80 (≈ 202 µM) | 120 (≈ 303 µM) | – | 85 (≈ 214 µM) | inactive | – | – | – |
| OC(Cn1cncn1)(Cn1cncn1)c1ccc(F)cc1F [FLUCONAZOLE] | 10 (≈ 32.7 µM) | 5 (≈ 16.3 µM) | 5 (≈ 16.3 µM) | 5 (≈ 16.3 µM) | 5 (≈ 16.3 µM) | – | – | – | – |
| CC(=O)N1CCC(n2cc(-c3noc(-c4ccccc4)n3)nn2)CC1 | 95 (≈ 281 µM) | 35 (≈ 103 µM) | – | 35 (≈ 103 µM) | – | – | – | inactive | inactive |
| CCC(=O)N1CCC(n2cc(-c3noc(-c4ccc(Cl)cc4)n3)nn2)CC1 | 100 (≈ 259 µM) | 35 (≈ 90.5 µM) | – | 40 (≈ 103 µM) | 30 (≈ 77.6 µM) | – | – | inactive | – |
| Cc1ccc(S(=O)(=O)N2CCC(n3cc(-c4noc(-c5ccccc5)n4)nn3)CC2)cc1 | 37.5 (≈ 83.2 µM) | 60 (≈ 133 µM) | 40 (≈ 88.8 µM) | 70 (≈ 155 µM) | 45 (≈ 99.9 µM) | – | – | – | – |
| CCN1CCC(n2cc(-c3noc(-c4ccc(Cl)cc4)n3)nn2)CC1 | 40 (≈ 111 µM) | 70 (≈ 195 µM) | 100 (≈ 279 µM) | 80 (≈ 223 µM) | 35 (≈ 97.5 µM) | – | – | – | – |
